Values after ≈ are worked out from the molar mass of the structure shown. Active and inactive are the calls of the source. The calls are words filed in the database; no cut-off is given here.

Series [1] concerns Pseudomonas aeruginosa. The experiment in a line: Bactericidal activity against Pseudomonas aeruginosa INCQS 00099 ATCC 27853 incubated for 24 hrs followed by transfer of microbial suspension to agar plates and measured after 24 hrs post transfer by resazurin dye-based colorimetric analysis. The class given is functional. As to conditions: INCQS 00099 ATCC 27853, 24 h, read-out: MBC99.9. The essentials: (§1)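 For MBC, 10 µL from each clear MIC well was plated on agar and incubated 24 h at 37°C. MBC is the minimum concentration inhibiting 99.9% of growth. […] Triplicate.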

Series [2] deals with Enterococcus faecalis. Kind of series: Antimicrobial activity against Enterococcus faecalis INCQS 00234 ATCC 29212 assessed as zone of inhibition at 5 mg/ml after 18 to 24 hrs by disc diffusion method. Conditions: ATCC 29212 INCQS 00234, read-out: IZ. The format is functional. Background: A growth-free zone around the sample is the usual read-out of agar diffusion tests.
In series [3] the test system is Escherichia coli. Kind of series: Ratio of MBC99.9 to MIC for Escherichia coli INCQS 00033 ATCC 25922. The format is functional, ATCC 25922 INCQS 00033. The essentials:
(§2)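 MBC/MIC ratio from the 24 h, 37°C microdilution MIC and the agar-plating MBC (99.9% growth inhibition). A ratio ≤2 was classed as bactericidal and ≥4 as bacteriostatic.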

Series [4] relates to Staphylococcus epidermidis. The experiment in a line: Bactericidal activity against Staphylococcus epidermidis INCQS 00016 ATCC 12228 at 256 ug/ml incubated for 24 hrs followed by transfer of microbial suspension to agar plates and measured after 24 hrs post transfer by resazurin dye-based colorimetric analysis. Conditions: ATCC 12228 INCQS 00016. The class given is functional, organism-based. Put shortly:
as §1
On the technique in general: The colour change of resazurin is a common sign of viable cells or microbes.

Series [5] deals with Staphylococcus aureus. Kind of series: Antimicrobial activity against Staphylococcus aureus INCQS 00015 ATCC 25923 assessed as zone of inhibition at 5 mg/ml after 18 to 24 hrs by disc diffusion method. The format is functional. Conditions: read-out: IZ.
For series [6], the system named is Staphylococcus aureus. Kind of series: Antimicrobial activity against methicillin-resistant Staphylococcus aureus BMB9393 at 256 ug/ml after 24 hrs by microdilution assay. The class given is functional, organism-based.
The test system of series [7] is Staphylococcus aureus. Kind of series: Bactericidal activity against methicillin-resistant Staphylococcus aureus BMB9393 at 256 ug/ml incubated for 24 hrs followed by transfer of microbial suspension to agar plates and measured after 24 hrs post transfer by resazurin dye-based colorimetric analysis. The format is functional, organism-based. The essentials: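 From MIC wells with no visible growth, 10 µL is transferred to agar plates and incubated 24 h at 37°C. MBC is the minimum concentration inhibiting 99.9% of growth. […] Triplicate.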

The test system of series [8] is Staphylococcus aureus. The experiment in a line: Bactericidal activity against Staphylococcus aureus INCQS 00015 ATCC 25923 at 256 ug/ml incubated for 24 hrs followed by transfer of microbial suspension to agar plates and measured after 24 hrs post transfer by resazurin dye-based colorimetric analysis. The class given is functional, organism-based. The essentials:
as §1

Series [9] concerns Staphylococcus epidermidis. The experiment in a line: Antimicrobial activity against Staphylococcus epidermidis INCQS 00016 ATCC 12228 assessed as zone of inhibition at 5 mg/ml after 18 to 24 hrs by disc diffusion method. Conditions: ATCC 12228 INCQS 00016, read-out: IZ. The class given is functional.
Series [10] concerns Staphylococcus aureus. Kind of series: Antimicrobial activity against Staphylococcus aureus INCQS 00015 ATCC 25923 at 256 ug/ml after 24 hrs by microdilution assay. The class given is functional, organism-based. (In general: Dilution methods test growth across graded concentrations, often in twofold steps.)
For series [11], the system named is Staphylococcus aureus. Kind of series: Antimicrobial activity against methicillin-resistant Staphylococcus aureus BMB9393 assessed as zone of inhibition at 5 mg/ml after 18 to 24 hrs by disc diffusion method. The class given is functional. As to conditions: read-out: IZ.
Series [12] relates to Klebsiella pneumoniae. Kind of series: Antimicrobial activity against Klebsiella pneumoniae INCQS 00083 ATCC 4352 assessed as zone of inhibition at 5 mg/ml after 18 to 24 hrs by disc diffusion method. The class given is functional. As to conditions: read-out: IZ.
Series [13] concerns Pseudomonas aeruginosa. Kind of series: Antimicrobial activity against Pseudomonas aeruginosa INCQS 00099 ATCC 27853 after 24 hrs by microdilution assay. The format is functional. As to conditions: INCQS 00099 ATCC 27853, 24 h.
Series [14] has as its system Staphylococcus epidermidis. Kind of series: Antimicrobial activity against Staphylococcus epidermidis INCQS 00016 ATCC 12228 at 256 ug/ml after 24 hrs by microdilution assay. The format is functional, organism-based. Conditions: ATCC 12228 INCQS 00016.
Series [15] in a line: Hemolytic activity against human erythrocytes assessed as hemolysis at 200 ug/ml after 3 hrs by spectrophotometric analysis relative to control. The format is ADME, cell-based, Erythrocyte. As to conditions: read-out: Activity. Put shortly: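 Erythrocytes collected in citrate tubes, washed three times with PBS pH 7.4 by centrifugation and resuspended in PBS. Incubated with compounds at 200 µg/mL for 3 h at 37°C. Released hemoglobin was read in the supernatant at 545 nm against 1% Triton X-100 (complete lysis) and 1% DMSO (negative control). Below 10% hemolysis was taken as hemocompatible. Three independent experiments.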

Series [16] relates to Escherichia coli. Kind of series: Antimicrobial activity against Escherichia coli INCQS 00033 ATCC 25922 assessed as zone of inhibition at 5 mg/ml after 18 to 24 hrs by disc diffusion method. The format is functional. Conditions: ATCC 25922 INCQS 00033, read-out: IZ.
Series [17] has as its system Pseudomonas aeruginosa. Kind of series: Ratio of MBC99.9 to MIC for Pseudomonas aeruginosa INCQS 00099 ATCC 27853. The class given is functional. Put shortly: as §2
In series [18] the test system is Staphylococcus simulans. The experiment in a line: Antimicrobial activity against Staphylococcus simulans INCQS 00254 ATCC 27851 at 256 ug/ml after 24 hrs by microdilution assay. The class given is functional, organism-based.
For series [19], the system named is Pseudomonas aeruginosa. Kind of series: Antimicrobial activity against Pseudomonas aeruginosa INCQS 00099 ATCC 27853 assessed as zone of inhibition at 5 mg/ml after 18 to 24 hrs by disc diffusion method. The format is functional. As to conditions: read-out: IZ.
Series [20] concerns Escherichia coli. Kind of series: Bactericidal activity against Escherichia coli INCQS 00033 ATCC 25922 incubated for 24 hrs followed by transfer of microbial suspension to agar plates and measured after 24 hrs post transfer by resazurin dye-based colorimetric analysis. The format is functional. As to conditions: ATCC 25922 INCQS 00033, 24 h, read-out: MBC99.9. The essentials:
as §1

The subject of series [21] is Staphylococcus simulans. Kind of series: Bactericidal activity against Staphylococcus simulans INCQS 00254 ATCC 27851 at 256 ug/ml incubated for 24 hrs followed by transfer of microbial suspension to agar plates and measured after 24 hrs post transfer by resazurin dye-based colorimetric analysis. The format is functional, organism-based. The essentials: as §1
The test system of series [22] is Escherichia coli. The experiment in a line: Antimicrobial activity against Escherichia coli INCQS 00033 ATCC 25922 after 24 hrs by microdilution assay. The format is functional. Conditions: ATCC 25922 INCQS 00033, 24 h.
Series [23] concerns Staphylococcus simulans. Kind of series: Antimicrobial activity against Staphylococcus simulans INCQS 00254 ATCC 27851 assessed as zone of inhibition at 5 mg/ml after 18 to 24 hrs by disc diffusion method. The format is functional. As to conditions: read-out: IZ.
Series [24] concerns Proteus mirabilis. The experiment in a line: Antimicrobial activity against Proteus mirabilis INCQS 00095 ATCC 15290 assessed as zone of inhibition at 5 mg/ml after 18 to 24 hrs by disc diffusion method. The class given is functional. As to conditions: read-out: IZ.

As usually defined, the MIC is the lowest concentration found to suppress growth. A low value points to greater potency. For the molecule `CC1(C)O[C@H]2O[C@H](CNC3=C(Cl)C(=O)c4ccccc4C3=O)[C@H](O)[C@H]2O1`, the MBC is 8 mg/L (≈ 21.1 µM) in [1] and 4 mg/L (≈ 10.5 µM) in series [20]. The zone of inhibition at 5000 µg/mL in series [2] amounted to 0 mm; in series [5], 14 mm; in series [9], 15 mm; in series [11] it was 0 mm; in series [12], 0 mm; in series [16] it was 17 mm. Besides, the zone of inhibition at 5000 µg/mL in series [19] came out at 21 mm; in series [23] it was 13 mm; in series [24] it was 0 mm. For the same molecule, the Ratio in [3] and in [17] was 1 each time. In addition, the result in series [4], in [6], in [7], in series [8], in [10] and in series [14] was inactive. Moreover, the outcome in series [18] and in series [21] was inactive. For the same molecule, the MIC is 8 mg/L (≈ 21.1 µM) in [13] and 4 mg/L (≈ 10.5 µM) in series [22]. Moreover, the hemolysis at 3 h, 200 ug/ml in series [15] fell in the range of 10.1 to 14.4%.

For `CO[C@@H]1O[C@H](CNC2=C(Br)C(=O)c3ccccc3C2=O)[C@H]2OC(C)(C)O[C@@H]12`, the figures for the MBC in series [1] and in series [20] were 34 mg/L (≈ 77.6 µM) and 32 mg/L (≈ 73 µM), respectively. The zone of inhibition at 5000 µg/mL in [2] worked out at 0 mm; in series [5] it was 8 mm; in series [9], 10 mm; in series [11], 0 mm; in [12], 0 mm; in series [16], 16 mm. Further, the zone of inhibition at 5000 µg/mL in [19] is 13 mm; in series [23], 8 mm; in [24], 0 mm. The Ratio in series [3] and in [17] was 1 each time. For the same molecule, the result in [4], in series [6], in series [7], in [8], in [10] and in series [14] was inactive. Also, the outcome in [18] and in [21] was inactive. Further, the MIC in [13] is 64 mg/L (≈ 146 µM); in series [22], 32 mg/L (≈ 73 µM). Besides, the hemolysis at 3 h, 200 ug/ml in series [15] was < 10%.

In the case of `COC(=O)c1c(C)nc(C)c2c1C(=O)C(Br)=C(NC[C@H]1O[C@@H](OC)[C@@H]3OC(C)(C)O[C@@H]31)C2=O`, the MBC in series [1] and in [20] was 8 mg/L (≈ 15.2 µM) each time. Besides, the zone of inhibition at 5000 µg/mL stood at 0 mm in series [2]; 13 mm in series [5]; 11 mm in [9]; 12 mm in series [11]; 0 mm in series [12]; 17 mm in series [16]. For the same molecule, the values for the zone of inhibition at 5000 µg/mL in series [19], in series [23] and in series [24] were 17 mm, 0 mm and 0 mm, respectively. Besides, the Ratio in series [3] and in series [17] was 1 throughout. For the same molecule, the result in series [4], in series [6], in series [7], in series [8], in series [10] and in series [14] was inactive. For the same molecule, the outcome in series [18] and in series [21] was inactive. Moreover, the MIC in [13] and in series [22] was 8 mg/L (≈ 15.2 µM) throughout. In series [15], the hemolysis at 3 h, 200 ug/ml is < 10%.

The values are drawn from ChEMBL document CHEMBL4270541, “Synthesis and antimicrobial evaluation of amino sugar-based naphthoquinones and isoquinoline-5,8-diones and their halogenated compounds” (Eur J Med Chem, 2018).
